Screens: PubChem, several laboratories
H9c2 protect: modulators protecting cardiomyocytes from myocardial damage; H9c2 cardiomyocytes, H2O2 injury protection, ATPLite, 2 h; protection from H2O2 cell death, % at 20 µM; 360,000 compounds, 0.63% hits; AID 588492;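 active = compounds giving at least 50% protection of heart cells from peroxide-induced death in the single-dose screen, raw or plate-pattern-corrected value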;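 note: 0% = DMSO wells with peroxide and 100% = DMSO wells without peroxide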
CHOP inhibitor: CHOP inhibition in unfolded protein response | 220,000 compounds, 3.8% hits | inhibition, % at 10 µM | CHO-K1 CHOP-promoter luciferase, tunicamycin-induced, 15-18 h;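 active = compounds that reduced the stress-induced luciferase reporter signal by more than about 70% of percent inhibition, limit read from the data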;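 note: 0% = tunicamycin plus vehicle and 100% = wells without tunicamycin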
UPR CHOP act: activators of apoptotic arm of unfolded protein response (CHOP); AID 449763; activation, % at 10 µM; 330,000 compounds, 0.34% hits; CHO-CHOP luciferase reporter, UPR activation, luminescence; percent of tunicamycin response over DMSO baseline;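 active = at 10 µM dose, activation of 40% or more, normalized to positive control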;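 note: 100% = tunicamycin at 10 µg/mL and 0% = DMSO alone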
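System: CHO CHOP reporter cells. Amount: 500 cells per well. Buffer or medium: F12 medium, 10% FBS. Compound dosing: one dose, 10 µM in 0.5% DMSO. Incubation: 6 h compound exposure at 37 °C after overnight seeding. Technique: Steady-Glo luciferase luminescence. Benchmarks: tunicamycin and DMSO controls.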
hiPSC survival: increases survival of single human iPS cells | hiPSC single-cell survival, ATPlite luminescence; 100% = ROCK inhibitor wells, 0% = DMSO | survival enhancement, % at 20 µM | 360,000 compounds, 0.044% hits | AID 602274; in the data active = survival enhancement above about 18%;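 note: cells exposed to compounds for 16 hours before the ATP read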
UPR XBP1 act: activators of adaptive arm of unfolded protein response (XBP1). CHO-XBP1 luciferase reporter, IRE1-XBP1 UPR activation, luminescence; percent of tunicamycin response, DMSO as zero. activation, % at 20 µM. 330,000 compounds, 0.33% hits;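 active = versus positive control, 20 µM dose yields 30% or more activation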;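 note: 100% = tunicamycin at 10 µg/mL and 0% = DMSO only wells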
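Assay system: IRE1-XBP1 luciferase reporter CHO line. Input: 1000 cells/well. Buffer or medium: F12 with 10% serum. Doses: 20 µM, 1% DMSO. Times: overnight seeding at 37 °C, 6 h compound treatment at 37 °C. Technique: Steady-Glo luciferase glow luminescence, 10 min after reagent addition.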
UPR CHOP confirm: apoptotic UPR (CHOP) activation, confirmed. CHO-CHOP cells, CHOP-luciferase reporter luminescence; percent of tunicamycin response, DMSO as zero. 1,000 compounds, 64% hits. AID 463112. shares compounds with UPR CHOP act. activation, % at 10 µM; in the data active = activation above about 33%;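 note: 0% = DMSO wells and 100% = tunicamycin 10 µg/mL wells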
XBP1 UPR conf: confirmation of adaptive unfolded protein response (XBP1) activators; 1,000 compounds, 63% hits; activation, % at 20 µM; shares compounds with UPR XBP1 act; CHO-XBP1 IRE1-XBP1 luciferase reporter, luminescence;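 active = reporter signal at least 30% of the positive control's activation in two or more of four replicate wells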;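 note: plate controls were DMSO negative control for no effect and tunicamycin 10 µg/mL positive control for full effect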
An asterisk follows results filed as active; nt = no result given. Shown is part of a subset that was picked to be rich in hits.

SMILES	H9c2 protect	CHOP inhibitor	UPR CHOP act	hiPSC survival	UPR XBP1 act	UPR CHOP confirm	XBP1 UPR conf
CC1(C(=O)NCC2CC2)CCN1C(=O)C1(c2ccccc2)CC1 (stereo not given)	0	nt	nt	1	nt	nt	nt
O=C(N/N=C/c1ccc(Cl)c([N+](=O)[O-])c1)c1cc(-c2ccc3c4c(cccc24)CC3)n[nH]1	-18	77*	43*	0	1	14	nt
COc1cc(NC(=O)c2ccco2)c(OC)cc1NC(=O)CCC(=O)Nc1cc(C)ccc1C	8	11	1	0	-2	nt	nt
CCN(CC)S(=O)(=O)c1ccc(-c2nnc(SCC(=O)N3CCOCC3)o2)cc1	-5	-13	0	2	-2	nt	nt
CCOC(=O)c1cnc(Nc2nc3ccccc3o2)nc1CSC(=S)N(CC)CC	16	-90	127*	1	33*	122*	21
Cc1ccccc1CS(=O)(=O)Cc1ccc(C(=O)NCCCN2CCOCC2)o1	1	4	2	-2	-1	nt	nt
CCN(Cc1ccccc1)C(=O)COC(=O)c1cc(S(=O)(=O)Nc2ccccc2OC)ccc1O	-9	nt	1	0	-4	nt	nt
COc1cc(SC#N)ccc1N=Cc1c(C)[nH]n(-c2ccc(Cl)cc2)c1=O	2	104*	86*	-1	101*	89*	134*
OCCCn1c(C2CCCN2c2nc(-c3ccc(Cl)cc3)cs2)nc2cc(Cl)c(N3CCCCC3)cc21 (stereo not given)	28	nt	88*	1	122*	24	198*
CCc1ccc(-n2c(SCC(=O)c3ccc4c(c3)NC(=O)CO4)nc3ccccc3c2=O)cc1	10	27	62*	0	61*	115*	118*
Brc1ccc(-c2ccc(/C=N/Nc3nncc(-c4ccccc4)n3)o2)cc1	9	50	59*	-1	91*	62*	128*
CC(C)c1nc2sc3ccccc3c(=O)c2c(=O)n1Cc1ccccc1	-19	11	0	0	-2	nt	nt
CCCn1c(NC(=O)c2ccc(F)cc2)nc2ccccc21	21	7	2	4	3	nt	nt
Cc1cccnc1Nc1nc(-c2ccc(O)c(O)c2)cs1	65*	-8	155*	-3	30*	114*	43*
O=C(COc1ccc(/C=N/NC(=O)c2cc3ccccc3o2)cc1Br)Nc1ccccc1	-8	-21	275*	-2	107*	58*	45*
Cc1ccc(N(C(=O)Cn2nnc3ccccc32)C(C(=O)NC2CCCCC2)c2cn(C)nc2C)cc1 (stereo not given)	1	9	-2	3	-1	nt	nt
O=C(CCNC(=O)c1ccccc1Cl)NCCc1ccc(Cl)cc1	4	nt	2	1	-5	nt	nt
Cc1ccccc1/C=N/NC(=O)Cn1cnc([N+](=O)[O-])n1	4	-11	-3	-2	0	nt	nt
CCOc1ccc2cc(C#N)c(SCC(=O)N3CCC(C)CC3)nc2c1	11	-97	1	8	3	nt	nt
CCOc1ccc(S(=O)(=O)NC2CCCCCC2)cc1	-6	16	-2	-2	3	nt	nt
O=c1cc(NCc2ccc3c(c2)OCO3)[nH]c(=O)n1-c1ccc(Cl)cc1	9	27	0	9	0	nt	nt
CCOC(=O)c1c(NC(=O)c2ccco2)n(C2CCCCC2)c2nc3ccccc3nc12	3	40	40*	5	5	0	nt
CN(c1ccccc1)S(=O)(=O)c1cccc(C(=O)NCCc2ccc(O)c(O)c2)c1	28	-91	93*	0	97*	82*	64*
Cc1cc(C)c(C)c(S(=O)(=O)NCC(=O)Nc2ccc(F)cc2)c1C	-4	nt	0	0	-3	nt	nt
Cc1ccccc1NC(=O)c1ccc(N/N=C/c2ccccc2O)c([N+](=O)[O-])c1	6	19	48*	-1	45*	71*	71*
SMILES	H9c2 protect	CHOP inhibitor	UPR CHOP act	hiPSC survival	UPR XBP1 act	UPR CHOP confirm	XBP1 UPR conf
O=C(NN1C(=O)/C(=C/c2ccc(O)c(O)c2)SC1=S)c1ccccc1	65*	nt	43*	0	59*	2	57*
COC(=O)c1ccccc1NC(=O)COC(=O)c1ccccc1N=Nc1ccc(N(C)C)cc1	-14	2	1	-3	6	nt	nt
Cc1ccc(F)cc1N=Cc1c(O)c2ccccc2oc1=O	-2	nt	148*	0	76*	131*	141*
Cc1ccc(-c2nn(-c3ccccc3)cc2/C=C/C(=O)Nc2nccs2)cc1	-2	93*	45*	-2	50*	13	26
CC(=O)C1CCC2C3CC=C4CC(SC(=N)N)CCC4(C)C3CCC12C (stereo not given)	-22	nt	nt	1	nt	nt	nt
CCOC(=O)N1CCN(S(=O)(=O)c2ccc(C(=O)Nc3nc4c(s3)CC(C)CC4)cc2)CC1 (stereo not given)	17	93*	64*	-1	62*	96*	116*
CCCCCCCC(=O)Nc1ccc(C(=O)N/N=C/c2cccc([N+](=O)[O-])c2)cc1	-19	66	193*	-2	237*	183*	145*
CCOc1cc(NC(=S)Nc2ccc(Cl)cc2)c(OCC)cc1NC(C)=O	-5	-18	4	4	1	nt	nt
CCn1c(C)cc(/C=C2/NC(=O)N(CC(=O)Nc3cccc(C)c3)C2=O)c1C	13	51	nt	0	nt	nt	nt
Nc1cccc(-c2nc3cc(S(=O)(=O)c4ccc5oc(-c6cccc(N)c6)nc5c4)ccc3o2)c1	4	11	57*	1	50*	78*	92*
COc1ccccc1C(=O)NC(=S)NNC(=O)c1sc2ccccc2c1Cl	13	89*	48*	0	38*	51*	53*
O=C(N/N=C/c1cccc([N+](=O)[O-])c1)c1cc2c(ccc3ccccc32)o1	1	-29	104*	-3	40*	77*	16
CCNC(=O)C1CCCN(C(=O)c2ccccc2F)CC1 (stereo not given)	-7	nt	nt	7	nt	nt	nt
CCOC(=O)[C@]12CCCC=C1N(Cc1ccc3c(c1)OCO3)C(=O)[C@H](CC(=O)N1CCN(C(=O)C3CC3)CC1)C2	nt	nt	nt	0	nt	nt	nt
COc1ccc(OC)c(CN2CCN(C(=O)c3ccc(C)c(S(=O)(=O)Nc4ccccc4OC)c3)CC2)c1	1	nt	nt	0	nt	nt	nt
